Reference: BindingDB's records for doi:10.1021/jm960807v (University of Florence, 1997)

Target: T1, 3-oxo-5-alpha-steroid 4-dehydrogenase 2 (Homo sapiens, UniProt P31213)
T1 sequence (P31213 whole entry): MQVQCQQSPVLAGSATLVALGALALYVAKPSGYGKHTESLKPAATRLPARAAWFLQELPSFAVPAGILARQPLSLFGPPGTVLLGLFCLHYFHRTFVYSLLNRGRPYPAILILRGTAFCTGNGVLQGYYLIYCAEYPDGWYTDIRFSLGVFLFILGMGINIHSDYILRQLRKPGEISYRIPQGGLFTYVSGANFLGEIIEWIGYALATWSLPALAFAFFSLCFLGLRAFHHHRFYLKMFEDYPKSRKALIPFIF
Assay: Inhibitory activity against 5-alpha Reductase-2 on human prostate homogenates from surgically derived benign hyperplastic tissue
Procedure, shortened: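 Benign hyperplastic human prostate tissue, stored at -80 °C, was homogenized near 0 °C in 50 mM TRIS pH 7.4 with salts, nicotinamide and sucrose, spun at 200g, and the combined supernatants were used. Homogenate (0.1 mg protein) was incubated with 30 nM testosterone (9% [3H]) and 0.3 mM NADPH for 30 min at 37 °C, with the inhibitor added alongside the substrate. Inhibitor range was 10⁻¹⁰–10⁻⁵ M. DHT conversion was read by TLC and scintillation, in duplicate.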

Row | Compound | IC50 [µM]
1 | C[C@]12CCC3=C4C(=O)CCN=C4CCC3[C@@H]1CCC2=O (some centres not stated) | > 100
2 | C[C@]12CC=C3[C@@H](CCC4=CC(=O)CCN43)C1CCC2=O (some centres not stated) | 4.6
